An excerpt weighted towards active compounds, which were near 2% of everything screened.
STEP block: STEP phosphatase inhibitors, primary screen, biochemical, fluorescence intensity, uHTS | Tyrosine-protein phosphatase non-receptor type 5 (Homo sapiens), P54829 | recombinant STEP, OMFP fluorogenic substrate | inhibition, % at 20 µM | actives 0.25% (n = 360,000) | AID 588621, 2011;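 active = inhibition at 20 µM, scaled per plate between control wells, above about 37%, limit read from the data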
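medium = Bis-Tris buffer pH 6.0, 2.5 mM DTT, 0.005% Tween 20 | test system = STEP (striatal-enriched tyrosine phosphatase) enzyme, cell-free | measure = normalized % inhibition | compound dosing = 20 µM, 1% DMSO | also added = 25 µM OMFP | schedule = reaction 20 min, ambient temperature | measured by = fluorescence read at 480 nm ex / 540 nm em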
DNMT1 block: human DNMT1 methyltransferase inhibitors, primary screen, biochemical, molecular beacon, fluorescence, HinP1I cleavage, uHTS; inhibition (reported as % activation of signal), % at 10 µM; DNA (cytosine-5)-methyltransferase 1 (Homo sapiens), P26358; actives 0.83% (n = 360,000); in the data active = inhibition above about 50%
Scp1 inh: Scp-1 phosphatase inhibitors, primary screen, biochemical, colorimetric, uHTS | Carboxy-terminal domain RNA polymerase II polypeptide A small phosphatase 1 (Homo … | actives 0.88% (n = 340,000) | inhibition, % at 20 µM | AID 493091, 2011 | Recombinant Scp1, phosphopeptide, malachite green phosphate absorbance;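 active = inhibition above about 50% at 20 µM, limit read from the data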
Target sequence (Q9GZU7 76-261 limits assumed): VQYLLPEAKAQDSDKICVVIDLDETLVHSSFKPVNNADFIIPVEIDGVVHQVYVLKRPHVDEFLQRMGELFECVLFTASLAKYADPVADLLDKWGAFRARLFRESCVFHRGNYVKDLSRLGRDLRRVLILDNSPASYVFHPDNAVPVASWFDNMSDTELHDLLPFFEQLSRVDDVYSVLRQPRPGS
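Test system: SCP-1 phosphatase catalytic domain, residues 76-261; measured by: colorimetric phosphate reagent with accelerator and stabiliser, absorbance at 630 nm; timing: enzyme reaction 45 min at room temperature, colour 5 min, stabilisation 30 min; also added: Phosphorylated 17-residue peptide substrate; compound dosing: one concentration, 20 µM, with 1.0% DMSO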
LMPTP inh: LMPTP phosphatase inhibitors, primary screen, biochemical, fluorescence intensity, uHTS | actives 0.22% (n = 360,000) | inhibition, % at 20 µM | recombinant LMPTP-A, OMFP fluorogenic substrate | Low molecular weight phosphotyrosine protein phosphatase (Homo sapiens), P24666;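 active = compounds that cut the enzyme signal by at least half of the control window in the single-dose screen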
Target sequence (P24666 whole entry, looked up): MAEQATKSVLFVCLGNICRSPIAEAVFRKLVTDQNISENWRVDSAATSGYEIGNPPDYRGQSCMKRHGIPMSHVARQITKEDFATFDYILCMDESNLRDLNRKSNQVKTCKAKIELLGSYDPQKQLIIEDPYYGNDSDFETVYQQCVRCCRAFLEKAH
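Test system: LMPTP-A phosphatase enzyme; input: 0.625 nM LMPTP-A final; reagent: OMFP substrate, 400 µM final; compound dosing: 20 µM single dose, 3% DMSO; incubation: 50 min dark incubation at room temperature; measured by: endpoint fluorescence intensity from OMFP dephosphorylation; measure: % inhibition relative to no-enzyme and uninhibited control wells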
Rpn11 inh: Rpn11 (PSMD14) deubiquitinase inhibitors, primary screen, biochemical, fluorescence polarization, uHTS; human 26S proteasome, Ub4-pepOG fluorescence polarization; 20S core pre-blocked with epoxomicin; inhibition, % at 20 µM; actives 0.59% (n = 360,000);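 active = inhibition at 20 µM, scaled to each plate's controls, above about 33%, limit read from the data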
Scp-1 conf: Scp-1 phosphatase inhibitors, retest, confirmation, biochemical, colorimetric, single concentration. shares compounds with Scp1 inh. recombinant SCP-1 catalytic domain, phosphate release, malachite green absorbance. inhibition, % at 20 µM. actives 61% (n = 2,500). AID 540281, 2011
MG interference: colorimetric readout interference by compounds, confirmation, artefact control for Scp-1 inhibitor project, biochemical, single concentration; shares compounds with Scp1 inh; Colorimetric interference counterscreen, malachite green absorbance 630 nm; 2,500 tested, under 10 active; apparent inhibition (interference), % at 20 µM;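 note: compounds added after enzyme reaction finished so only phosphate colour detection is probed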
Scp-1 Tm shift: Scp-1 binding by thermal shift, confirmation, orthogonal assay for Scp-1 inhibitor project, biophysical, differential scanning fluorimetry; Recombinant SCP1, Sypro Orange thermal shift Tm; thermal shift relative to vanadate control, % at 40 µM; shares compounds with Scp1 inh; actives 25% (n = 1,500);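 active = substances whose mean melting-temperature shift, as a percentage of the reference inhibitor's shift, reaches about 5.3%, limit read from the data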
A number is an active result; i = inactive; nt = no result shown; ! = not confirmed by another sample.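 Rule for the calls, unless noted: active = inhibition of at least 30% at 20 µM; inactive = the rest.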

SMILES	STEP block	DNMT1 block	Scp1 inh	LMPTP inh	Rpn11 inh	Scp-1 conf	MG interference	Scp-1 Tm shift
C=C(C)COC(=O)c1ccccc1C(=O)OCC1(C)CO1 (stereo unspecified)	i	i	i	i	i	nt	nt	nt
CC(=O)OCCCn1c(C)[n+](C)c2cc(Cl)c(Cl)cc21	i	i	73	i	i	i	i	nt
COc1ccc(OC)c(NC(=O)CSc2sc3c(O)cc(=O)[nH]c3c2C#N)c1	i	i	70	i	i	55	i	11
O=C(/C=C/Nc1ccc(S(=O)(=O)Nc2ncccn2)cc1)c1cccs1	i	i	i	i	i	nt	nt	nt
CC(=O)OCC(=O)C1CCC2C3CC=C4CC(O)CCC4(C)C3CCC12C (stereo unspecified)	i	i	i	i	i	nt	nt	nt
CC(O)/C=C/c1cccc[n+]1C (stereo unspecified)	i	i	96	i	i	85	i	i
Cn1c(=O)c(NC(=O)c2ccccc2)c2n(c1=S)CCCCC2	i	i	55	i	i	36	i	i
COc1ccccc1-c1nn2c(-c3ccco3)nnc2s1	i	i	51	i	i	60	i	i
N#Cc1ccccc1N1CCN(C(=O)c2ccc(NC(=O)c3ccc(Br)o3)cc2)CC1	i	i	60	i	i	73	i	i
O=C1NC(=S)SC1=Cc1cccs1	i	i	53	i	i	i	i	nt
Cc1ccc[n+](CC(=O)c2ccc(Br)cc2)c1C	i	i	i	i	i	nt	nt	nt
CCN1C(=NCCOC)N[C@@H](c2cccc(C(F)(F)F)c2)C(C(=O)OC)=C1C	i	i	56	i	i	i	i	nt
CCCCN(C(=O)c1cccc(-n2cccc2)c1)c1c(N)n(CCCC)c(=O)[nH]c1=O	i	i	70	i	i	i	i	nt
Cc1ccc(C(=O)NCCN2CCNC2=O)cc1	i	i	i	i	i	i	i	nt
COc1cccc(-c2cc(NC=O)c3ncc(-c4ccc(C(C)=O)cc4)n3c2)c1	i	i	nt	i	i	nt	nt	nt
O=C(NCc1cccnc1)c1ccc(NC(=O)c2cccc([N+](=O)[O-])c2)cc1	i	i	i	i	i	nt	nt	nt
Cc1ccc(NC(=O)CSc2nc(-c3ccco3)nc3cc(=O)[nH]n23)c(Cl)c1	i	i	71	i	i	48	i	i
COc1ccccc1NC(=O)C(=N\O)/C(C)=N/O	i	i	75	i	i	30	i	i
C[n+]1ccccc1/C=N/O	i	i	52!	i	i	i	i	nt
Cc1ccc(NC(=O)CSc2sc3c(O)cc(=O)[nH]c3c2C#N)c(F)c1	i	i	i	i	i	nt	nt	nt
N#C/C(=C\c1ccc(OC(=O)c2cccs2)cc1)c1nc2ccccc2[nH]1	i	i	52	i	i	83	i	i
O=C(COc1ccccc1[N+](=O)[O-])Nc1cccc(S(=O)(=O)NC2=NCCCCC2)c1	i	i	62.0	i	i	73.6	i	i
Cc1cccc(OCC(=O)Nc2ccncc2)c1C	i	i	53	i	i	i	i	nt
COc1ccc(N2CCN(C(=O)CN(C)S(=O)(=O)c3cnc[nH]3)CC2)cc1	i	i	54	i	i	i	i	nt
O=C(COC(=O)c1ccc(S(=O)(=O)N2CCCCC2)cc1)NCc1ccco1	i	i	54	i	i	73	i	i
SMILES	STEP block	DNMT1 block	Scp1 inh	LMPTP inh	Rpn11 inh	Scp-1 conf	MG interference	Scp-1 Tm shift
Nc1cc(S(=O)(=O)Nc2cc(Cl)ccc2Cl)ccc1N1CCCC1	i	i	i	i	i	nt	nt	nt
CC(=O)OCCn1c([N+](=O)[O-])cnc1C=[N+]([O-])C1CCCCC1	i	i	nt	i	i	nt	nt	nt
O=C(c1cccnc1)N1CCC(Oc2ccc(C(=O)N3CCCCO3)cc2)CC1	i	i	69.3	i	i	i	i	nt
C=CCc1cc(/C=C/c2nc(O)c([N+](=O)[O-])c(=O)[nH]2)cc(OC)c1O	i	i	64	i	i	59	i	11
CC(=O)N1CCc2cc(S(=O)(=O)CCC(=O)N3CCN(c4ccccc4F)CC3)ccc21	i	i	i	i	i	nt	nt	nt
CCCCCCCCCC1(CC(=O)OCC)SCCN1C(N)=O (stereo unspecified)	i	i	nt	i	i	nt	nt	nt
N#C/C(=C\c1cccn1S(=O)(=O)c1cccc(C#N)c1)S(=O)(=O)c1ccc(F)cc1	i	i	nt	i	i	nt	nt	nt
CC(C)COC(=O)N1CCCCC1c1cc(C(=O)Nc2ccc3c(c2)OCO3)no1 (stereo unspecified)	i	i	nt	i	i	nt	nt	nt
